# SMARCA2 activ – increases SMARCA2 function in MMTV reporter cells; activation, % at 9.1 µM; 1% of 370,000 active; MG213 cells, MMTV-luciferase reporter, dexamethasone, overnight; AID 652017; in the data active = activation above about 7.8%;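 also: 0% = vehicle wells and 100% = reference activator wells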
# ASAP1 inh – blocks human ASAP1-stimulated Arf1 GTP hydrolysis | AID 624377 | 0.19% of 360,000 active | Q9ULH1 | inhibition, % at 16.5 µM | GDP FP detection; in the data active = inhibition above about 25%;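 also: 0% = vehicle with enzyme and substrate and 100% = no enzyme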
# Target sequence (Q9ULH1 325-724 limits assumed): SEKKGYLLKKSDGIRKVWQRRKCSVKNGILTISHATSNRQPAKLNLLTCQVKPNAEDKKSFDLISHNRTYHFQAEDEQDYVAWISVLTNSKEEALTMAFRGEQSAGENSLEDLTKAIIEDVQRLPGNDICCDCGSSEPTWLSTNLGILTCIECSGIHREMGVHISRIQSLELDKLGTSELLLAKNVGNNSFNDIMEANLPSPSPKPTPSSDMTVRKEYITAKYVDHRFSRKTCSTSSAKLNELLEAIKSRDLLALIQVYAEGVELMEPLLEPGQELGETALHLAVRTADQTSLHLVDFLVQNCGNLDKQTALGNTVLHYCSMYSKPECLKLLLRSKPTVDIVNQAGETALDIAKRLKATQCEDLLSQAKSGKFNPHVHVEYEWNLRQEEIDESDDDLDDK
# esBAF inh – SWI/SNF esBAF complex inhibition. mouse ES cells, Bmi1-luciferase knock-in reporter, 24 h; 100% = twice the neutral-well signal. reporter increase, % at 12.5 µM. 2% of 350,000 active. AID 602393; in the data active = activation above about 40%; inconclusive = no clear call, values can overlap the other calls;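 also: 0% = median of the plate's neutral control wells and 100% = double that signal; a rise in the Bmi1 reporter signal indicates esBAF inhibition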
# ARFGAP1 inh – rat ARFGAP1 inhibition | Q62848 | Arfgap1-stimulated ARF1 GTP hydrolysis, GDP FP detection | inhibition, % at 16.5 µM | 0.26% of 360,000 active | AID 651572;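 active = inhibition above a per-plate limit, mean inhibition of low control wells plus 3 SD, cut at about 25% in these data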;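 also: 0% = DMSO wells with enzyme and 100% = wells lacking Arfgap1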
#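 System: truncated rat Arfgap1 GAP domain / Benchmarks: high control wells lacking Arfgap1, low control full reaction with DMSO / Times: compound-enzyme preincubation 20 min, reaction 120 min, detection 60 min, 25 °C / Repeats: one replicate per compound / Also added: human ARF1(Δ1-17)-GTP substrate / Measured by: Tracer-displacement fluorescence polarization with EDTA stop, 620/688 nm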
# * hit, by the source's call; ? = inconclusive; nt = not tested or not shown. Hits are enriched below; roughly 2.6% of the tested compounds scored in any of these assays.
SMILES,SMARCA2 activ,ASAP1 inh,esBAF inh,ARFGAP1 inh
COC(=O)[C@@H]1[C@@H](CO)[C@@H]2Cn3c(ccc(-c4cccc(OC)c4)c3=O)[C@@H]2N1Cc1nccs1,nt,nt,1,nt
Cc1ccc(-n2ncc3c(NCc4cccnc4)ncnc32)cc1C,1,-5,75*,12
CC(=O)Nc1ccc2nc3ccccc3nc2c1,2,10,42*,1
CCc1cccc2c(C(=O)COC(=O)c3cnc(C)cn3)c[nH]c12,-4,1,1,-13
O=C(Cc1csc(NC(=O)Nc2ccc(Cl)cc2)n1)NCc1ccccn1,0,16,45*,4
CC(=O)N1CCc2c(sc(NC(=O)c3ccc([N+](=O)[O-])o3)c2C(N)=O)C1,7,-5,4,27*
COc1ccc(/C=C/c2ccc3cccc(O)c3n2)c(OC)c1OC,-6,11,84*,1
C[C@@H]1CN([C@H](C)CO)C(=O)Cc2cc(NC(=O)Nc3ccc(C(F)(F)F)cc3)ccc2O[C@@H]1CN(C)S(C)(=O)=O,nt,nt,0,nt
C/C(=N\Nc1nncc2ccccc12)c1ccc(OCC(=O)N(C)C)cc1,6,2,33,6
